Converted amounts (≈) assume the structure as drawn.
Legend:
Escherichia coli [1] = experiment: Antibacterial activity against Escherichia coli ATCC 25922 incubated for 24 hrs by broth microdilution method; format: functional
Summary of the method: (§1)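 CLSI-based broth microdilution. Pure bacterial suspensions were set to 0.5 McFarland (about (1−2) × 10^8 CFU/mL) and diluted to a final inoculum of about 5 × 10^5 CFU/mL. Compounds were tested in 2-fold dilutions from 100 to 0.78 μM and incubated at 35 °C for 24 h. MIC was read as the lowest concentration with no growth visible to the unaided eye.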

Escherichia coli [2] = experiment: Antibacterial activity against ESBL-producing Escherichia coli ATCC 35218 incubated for 24 hrs by broth microdilution method; format: functional; summary of the method: as §1
Klebsiella pneumoniae [3] = experiment: Antibacterial activity against Klebsiella pneumoniae ATCC 700603 incubated for 24 hrs by broth microdilution method; format: functional; summary of the method: as §1
Klebsiella pneumoniae [4] = experiment: Antibacterial activity against carbapenem-resistant Klebsiella pneumoniae id-146/19 incubated for 24 hrs by broth microdilution method; format: functional
Summary of the method: (§2)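 CLSI-based broth microdilution. Pure bacterial suspensions adjusted to 0.5 McFarland (about (1−2) × 10^8 CFU/mL), then diluted to a final inoculum of about 5 × 10^5 CFU/mL (5 × 10^4 CFU/well). Compounds were tested in 2-fold dilutions from 100 to 0.78 μM. Plates incubated 24 h at 35 °C. MIC was the lowest concentration with complete growth inhibition by unaided eye, reported in μM.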

Acinetobacter baumannii [5] = experiment: Antibacterial activity against Acinetobacter baumannii ATCC 19606 incubated for 24 hrs by broth microdilution method; format: functional; summary of the method: as §1
Acinetobacter baumannii [6] = experiment: Antibacterial activity against carbapenem-resistant Acinetobacter baumannii id-261/16 incubated for 24 hrs by broth microdilution method; format: functional; summary of the method: as §2
Pseudomonas aeruginosa [7] = experiment: Antibacterial activity against Pseudomonas aeruginosa ATCC 27853 incubated for 24 hrs by broth microdilution method; format: functional; summary of the method: as §1
Pseudomonas aeruginosa [8] = experiment: Antibacterial activity against carbapenem-resistant Pseudomonas aeruginosa S-6065/06 incubated for 24 hrs by broth microdilution method; format: functional; summary of the method: as §2
Enterococcus faecalis [9] = experiment: Antibacterial activity against Enterococcus faecalis ATCC 29212 incubated for 24 hrs by broth microdilution method; format: functional; summary of the method: as §1
Enterococcus faecalis [10] = experiment: Antibacterial activity against vancomycin resistant Enterococcus faecalis ATCC 51299 incubated for 24 hrs by broth microdilution method; format: functional; summary of the method: as §2
Staphylococcus aureus [11] = experiment: Antibacterial activity against Staphylococcus aureus ATCC 25923 incubated for 24 hrs by broth microdilution method; format: functional; summary of the method: as §2
Staphylococcus aureus [12] = experiment: Antibacterial activity against oxacillin-resistant Staphylococcus aureus ATCC 33591 incubated for 24 hrs by broth microdilution method; format: functional; summary of the method: as §2
[13] = Hemolytic activity against BALB/c mouse erythrocyte at 100 uM measured after 2 hrs relative to control; format: toxicity, cell-based; settings: erythrocytes, read-out: Activity
Summary of the method: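 BALB/c mouse erythrocytes, as a 3% suspension in 1× PBS, were exposed to compound at 100 to 6.25 μM for 2 h at 24 °C. Hemolysis was read as supernatant optical density at 570 nm. Distilled water gave maximum hemolysis, and untreated erythrocytes served as the negative control.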

OVCAR3 (Homo sapiens) = experiment: Cytotoxicity against human OVCAR3 cells assessed as inhibition of cell viability at 50 uM incubated for 72 hrs by MTT assay relative to control

## Nc1nc([C@@H]2c3[nH]c(N)nc3C[C@H](CNC(=O)c3cc(Br)c[nH]3)[C@H]2CNC(=O)c2cc(Br)c[nH]2)c[nH]1
Escherichia coli [1]
  MIC: 100 µM (≈ 62 µg/mL)
Escherichia coli [2]
  MIC: 100 µM (≈ 62 µg/mL)
Klebsiella pneumoniae [3]
  MIC: > 100 µM
Klebsiella pneumoniae [4]
  MIC: > 100 µM
Acinetobacter baumannii [5]
  MIC: > 100 µM
Acinetobacter baumannii [6]
  MIC: > 100 µM
Pseudomonas aeruginosa [7]
  MIC: 50 µM (≈ 31 µg/mL)
Pseudomonas aeruginosa [8]
  MIC: > 100 µM
Enterococcus faecalis [9]
  MIC: > 100 µM
Enterococcus faecalis [10]
  MIC: > 100 µM
Staphylococcus aureus [11]
  MIC: > 100 µM
Staphylococcus aureus [12]
  MIC: > 100 µM
[13]
  hemolysis at 2 h, 100 µM: 2.3%
OVCAR3 (Homo sapiens)
  Activity: 50%

## Nc1nc([C@@H]2c3nc(N)[nH]c3C[C@H](CNC(=O)c3cc(Br)c(Br)[nH]3)[C@H]2CNC(=O)c2cc(Br)c(Br)[nH]2)c[nH]1
Escherichia coli [1]
  MIC: 12.5 µM (≈ 9.73 µg/mL)
Escherichia coli [2]
  MIC: 12.5 µM (≈ 9.73 µg/mL)
Klebsiella pneumoniae [3]
  MIC: 12.5 µM (≈ 9.73 µg/mL)
Klebsiella pneumoniae [4]
  MIC: 25 µM (≈ 19.5 µg/mL)
Acinetobacter baumannii [5]
  MIC: 100 µM (≈ 77.8 µg/mL)
Acinetobacter baumannii [6]
  MIC: 100 µM (≈ 77.8 µg/mL)
Pseudomonas aeruginosa [7]
  MIC: 25 µM (≈ 19.5 µg/mL)
Pseudomonas aeruginosa [8]
  MIC: 25 µM (≈ 19.5 µg/mL)
Enterococcus faecalis [9]
  MIC: 6.2 µM (≈ 4.82 µg/mL)
Enterococcus faecalis [10]
  MIC: 6.2 µM (≈ 4.82 µg/mL)
Staphylococcus aureus [11]
  MIC: 6.2 µM (≈ 4.82 µg/mL)
Staphylococcus aureus [12]
  MIC: 6.2 µM (≈ 4.82 µg/mL)
[13]
  hemolysis at 2 h, 100 µM: 0.7%

## Nc1nc([C@@H]2c3[nH]c(N)nc3C[C@H](CNC(=O)c3cc(Br)c[nH]3)[C@H]2CNC(=O)c2cc(Br)c(Br)[nH]2)c[nH]1 [BROMOAGELIFERIN]
Escherichia coli [1]
  MIC: 12.5 µM (≈ 8.74 µg/mL)
Escherichia coli [2]
  MIC: 25 µM (≈ 17.5 µg/mL)
Klebsiella pneumoniae [3]
  MIC: > 100 µM
Klebsiella pneumoniae [4]
  MIC: > 100 µM
Acinetobacter baumannii [5]
  MIC: > 100 µM
Acinetobacter baumannii [6]
  MIC: 100 µM (≈ 69.9 µg/mL)
Pseudomonas aeruginosa [7]
  MIC: 12.5 µM (≈ 8.74 µg/mL)
Pseudomonas aeruginosa [8]
  MIC: 50 µM (≈ 35 µg/mL)
Enterococcus faecalis [9]
  MIC: > 100 µM
Enterococcus faecalis [10]
  MIC: > 100 µM
Staphylococcus aureus [11]
  MIC: 12.5 µM (≈ 8.74 µg/mL)
Staphylococcus aureus [12]
  MIC: 12.5 µM (≈ 8.74 µg/mL)
[13]
  hemolysis at 2 h, 100 µM: 1.5%

— ChEMBL document CHEMBL5120823, “Feature-Based Molecular Networking Discovery of Bromopyrrole Alkaloids from the Marine Sponge Agelas dispar” (J Nat Prod, 2022)
